molecular target: Melanin-concentrating hormone receptor 1 (Rattus norvegicus, UniProt P97639); assay: Binding affinity to rat MCH1 receptor
Method in brief: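 Membranes from mammalian cells stably transfected with rat MCH1 receptor, prepared by nitrogen cavitation (900 psi, ice, 30 min) and differential centrifugation (800g, then 38 000g). Radioligand competition at equilibrium in 50 mM HEPES pH 7.0, 10 mM MgCl2, 2 mM EGTA. Hits were taken to 12-point dose-response curves to derive Ki. Bound and free were separated by filtration over PEI-treated GF-C filters and counted by scintillation.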

Chain of Melanin-concentrating hormone receptor 1 (P97639 whole entry): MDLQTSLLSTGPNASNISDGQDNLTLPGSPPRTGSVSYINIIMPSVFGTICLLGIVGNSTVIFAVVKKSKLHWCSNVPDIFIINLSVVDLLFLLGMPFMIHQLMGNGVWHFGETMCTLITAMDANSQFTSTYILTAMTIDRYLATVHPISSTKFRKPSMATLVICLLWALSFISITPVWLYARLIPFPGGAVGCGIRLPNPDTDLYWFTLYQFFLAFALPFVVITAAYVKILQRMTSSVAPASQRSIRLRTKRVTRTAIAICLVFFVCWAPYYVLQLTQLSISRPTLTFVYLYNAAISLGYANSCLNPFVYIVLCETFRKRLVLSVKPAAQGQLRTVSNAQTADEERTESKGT

Compound	Ki [nM]
O=C(Cc1csc2ccccc12)NC[C@@H]1CCCN1Cc1ccc(Cl)c(Cl)c1	6000
O=C(CCCc1ccccc1)NC[C@@H]1CCCN1CCc1ccccc1	> 10000
O=C(CCc1ccccc1)NC1CCN(Cc2ccc(Cl)c(Cl)c2)C1 (centres undefined)	> 10000
O=C(CCCc1ccccc1)NC[C@H]1CCCN1CCc1ccccc1	3100
O=C(Cc1ccccc1)NC1CCN(CCc2ccccc2)C1 (centres undefined)	> 10000
Clc1ccc(-c2ccc(CNC3CCN(CC(c4ccccc4)c4ccccc4)C3)o2)cc1 (centres undefined)	1700
CC(CCN1CCC(NCc2ccc(-c3ccc(Cl)cc3)o2)C1)CC(C)(C)C (centres undefined)	5000
O=C(Cc1csc2ccccc12)NC[C@H]1CCCN1Cc1ccc(Cl)c(Cl)c1	9800
O=C(Cc1ccccc1)NC1CCN(Cc2ccccc2)C1 (centres undefined)	> 10000

These reach a lower Ki. Values come first.

Ki [nM]	Compound
980	O=C(Cc1ccccc1)NC1CCN(Cc2ccc(Cl)c(Cl)c2)C1 (centres undefined)
510	O=C(Cc1ccc(Oc2ccccc2)cc1)NC1CCN(Cc2ccc(Cl)c(Cl)c2)C1 (centres undefined)
360	O=C(Cc1csc2ccccc12)NC1CCN(Cc2ccc(Cl)c(Cl)c2)C1 (centres undefined)
630	O=C(Cc1ccc2c(c1)OCO2)NC1CCN(Cc2ccc(Cl)c(Cl)c2)C1 (centres undefined)
2	COCC1=C(C(=O)OC)[C@H](c2ccc(F)c(F)c2)N(C(=O)NCCCN2CCC(c3cccc(NC(C)=O)c3)CC2)C(=O)N1 [SNAP-7941]
